pIC50: −log10 of the molar value.
Experiments:
[1] = test system: L1210; assay: Compound was tested for percent increase in life span against L1210 lymphoid leukemia; assay type: functional, Mus musculus
[2] = test system: P388; assay: Compound was tested for mean survival time of treated mice in days / mean survival time of control mice x 100 against P388 lymphoid leukemia cells; Inactive; assay type: functional, Mus musculus
[3] = test system: L1210; assay: Compound was tested for the concentration required to inhibit the growth rate of the control L1210 cells by 50%; Value ranges from 2.60-4.71; assay type: functional; conditions: Mus musculus, read-out: ID50 (the source's name)
[4] = test system: L1210; assay: Compound was tested for its inhibitory activity against L1210 lymphoid leukemia; assay type: functional, cell-based; conditions: Mus musculus
[5] = test system: L1210; assay: Compound was tested for mean survival time of treated mice in days / mean survival time of control mice x 100 against L1210 lymphoid leukemia cells; assay type: functional, Mus musculus
In short: (§1)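 CD2F1 mice in groups of six received 1 × 10⁵ L1210 lymphoid leukemia cells ip. Dosing was ip, once a day for 5 days, starting 24 h after tumor inoculation, under standard NCI protocol. %T/C = (mean survival time of treated mice in days / mean survival time of controls) × 100. Toxic deaths were excluded from the %T/C calculation.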

[6] = test system: L1210; assay: Antitumor activity against L1210 lymphoid leukemia in CD2F1 mice at 50 mg/injection and measured as mean survival time of treated mice in days/mean survival time of control mice x 100 before first treatment was reported; assay type: functional, Mus musculus; in short: as §1
[7] = test system: L1210; assay: Antitumor activity against L1210 lymphoid leukemia in CD2F1 mice at 100 mg/injection and measured as mean survival time of treated mice in days/mean survival time of control mice x 100 before second treatment was reported; assay type: functional, Mus musculus; in short: as §1
[8] = test system: L1210; assay: Antitumor activity against L1210 lymphoid leukemia in CD2F1 mice at a dose of 200 mg/injection measured as difference between estimated tumor burdens before first treatment; assay type: functional, Mus musculus
In short: (§2)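 CD2F1 mice, in groups of six, received 1 × 10⁵ L1210 cells ip and were dosed ip once daily for 5 days from 24 h after inoculation. Net cell kill is the estimated change in tumor burden from before the first dose to just after the last. It is calculated as (T − C − Rx)/3.32Td, using the tumor doubling time observed in that test and survival after the last treatment.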

[9] = test system: L1210; assay: Antitumor activity against L1210 lymphoid leukemia in CD2F1 mice at a dose of 50 mg/injection measured as difference between estimated tumor burdens before second treatment; assay type: functional, Mus musculus; in short: as §2
[10] = test system: L1210; assay: Antitumor activity against L1210 lymphoid leukemia in CD2F1 mice at 25 mg/injection and measured as mean survival time of treated mice in days/mean survival time of control mice x 100 before second treatment was reported; assay type: functional, Mus musculus; in short: as §1
[11] = test system: L1210; assay: Antitumor activity against L1210 lymphoid leukemia in CD2F1 mice at a dose of 25 mg/injection measured as difference between estimated tumor burdens before second treatment; assay type: functional, Mus musculus; in short: as §2
[12] = test system: L1210; assay: Antitumor activity against L1210 lymphoid leukemia in CD2F1 mice at a dose of 100 mg/injection measured as difference between estimated tumor burdens before first treatment; assay type: functional, Mus musculus; in short: as §2
[13] = test system: L1210; assay: Antitumor activity against L1210 lymphoid leukemia in CD2F1 mice at a dose of […] measured as difference between estimated tumor burdens before second treatment; assay type: functional, Mus musculus
[14] = test system: L1210; assay: Antitumor activity against L1210 lymphoid leukemia in CD2F1 mice at 25 mg/injection and measured as mean weight change (days 5 minus 1) of treated mice minus mean weight change of control mice before first treatment was reported; assay type: functional, Mus musculus
In short: (§3)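 CD2F1 mice, in groups of six, were inoculated ip with 1 × 10⁵ L1210 lymphoid leukemia cells. Dosing was ip once daily for 5 days, starting 24 h after inoculation. Toxicity was scored as the mean weight change of treated mice (day 5 minus day 1) minus the mean weight change of control mice.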

[15] = test system: L1210; assay: Antitumor activity against L1210 lymphoid leukemia in CD2F1 mice at 300 mg/injection and measured as mean survival time of treated mice in days/mean survival time of control mice x 100 before first treatment was reported; assay type: functional, Mus musculus; in short: as §1
[16] = test system: L1210; assay: Antitumor activity against L1210 lymphoid leukemia in CD2F1 mice at 25 mg/injection and measured as mean weight change (days 5 minus 1) of treated mice minus mean weight change of control mice before second treatment was reported; assay type: functional, Mus musculus; in short: as §3
[17] = test system: L1210; assay: Antitumor activity against L1210 lymphoid leukemia in CD2F1 mice at 100 mg/injection and measured as mean weight change (days 5 minus 1) of treated mice minus mean weight change of control mice before first treatment was reported; assay type: functional, Mus musculus; in short: as §3
[18] = test system: L1210; assay: Antitumor activity against L1210 lymphoid leukemia in CD2F1 mice at 25 mg/injection and measured as mean survival time of treated mice in days/mean survival time of control mice x 100 before first treatment was reported; assay type: functional, Mus musculus; in short: as §1
[19] = test system: L1210; assay: Antitumor activity against L1210 lymphoid leukemia in CD2F1 mice at a dose of 25 mg/injection measured as difference between estimated tumor burdens before first treatment; assay type: functional, Mus musculus; in short: as §2
[20] = test system: L1210; assay: Antitumor activity against L1210 lymphoid leukemia in CD2F1 mice at 50 mg/injection and measured as mean survival time of treated mice in days/mean survival time of control mice x 100 before second treatment was reported; assay type: functional, Mus musculus; in short: as §1
[21] = test system: L1210; assay: Antitumor activity against L1210 lymphoid leukemia in CD2F1 mice at a dose of 100 mg/injection and difference between estimated tumor burdens before second treatment; assay type: functional, Mus musculus; in short: as §2
[22] = test system: L1210; assay: Antitumor activity against L1210 lymphoid leukemia in CD2F1 mice at 200 mg/injection and measured as mean survival time of treated mice in days/mean survival time of control mice x 100 before second treatment was reported; assay type: functional, Mus musculus; in short: as §1
[23] = test system: L1210; assay: Antitumor activity against L1210 lymphoid leukemia in CD2F1 mice at 200 mg/injection and measured as mean weight change (days 5 minus 1) of treated mice minus mean weight change of control mice before first treatment was reported; assay type: functional, Mus musculus; in short: as §3
[24] = test system: L1210; assay: Antitumor activity against L1210 lymphoid leukemia in CD2F1 mice at 50 mg/injection and measured as mean weight change (days 5 minus 1) of treated mice minus mean weight change of control mice before first treatment was reported; assay type: functional, Mus musculus; in short: as §3
[25] = test system: L1210; assay: Antitumor activity against L1210 lymphoid leukemia in CD2F1 mice at a dose of 300 mg/injection measured as difference between estimated tumor burdens before first treatment; assay type: functional, Mus musculus; in short: as §2
[26] = test system: L1210; assay: Antitumor activity against L1210 lymphoid leukemia in CD2F1 mice at 100 mg/injection and measured as mean survival time of treated mice in days/mean survival time of control mice x 100 before first treatment was reported; assay type: functional, Mus musculus; in short: as §1
[27] = test system: L1210; assay: Antitumor activity against L1210 lymphoid leukemia in CD2F1 mice at a dose of 50 mg/injection measured as difference between estimated tumor burdens before first treatment; assay type: functional, Mus musculus; in short: as §2
[28] = test system: L1210; assay: Antitumor activity against L1210 lymphoid leukemia in CD2F1 mice at 200 mg/injection and measured as mean weight change (days 5 minus 1) of treated mice minus mean weight change of control mice before second treatment was reported; assay type: functional, Mus musculus; in short: as §3
[29] = test system: L1210; assay: Antitumor activity against L1210 lymphoid leukemia in CD2F1 mice at 100 mg/injection and measured as mean weight change (days 5 minus 1) of treated mice minus mean weight change of control mice before second treatment was reported; assay type: functional, Mus musculus; in short: as §3
[30] = test system: L1210; assay: Ability to inhibit growth of L1210 lymphocyte leukemia cell in culture; assay type: functional, cell-based; conditions: Mus musculus
[31] = test system: L1210; assay: Antitumor activity against L1210 lymphoid leukemia in CD2F1 mice at […] and measured as mean weight change (days 5 minus 1) of treated mice minus mean weight change of control mice before second treatment was reported; assay type: functional, Mus musculus
[32] = test system: L1210; assay: Antitumor activity against L1210 lymphoid leukemia in CD2F1 mice at 200 mg/injection and measured as mean survival time of treated mice in days/mean survival time of control mice x 100 before first treatment was reported; assay type: functional, Mus musculus; in short: as §1
[33] = test system: L1210; assay: Antitumor activity against L1210 lymphoid leukemia in CD2F1 mice at 50 mg/injection and measured as mean weight change (days 5 minus 1) of treated mice minus mean weight change of control mice before second treatment was reported; assay type: functional, Mus musculus; in short: as §3
[34] = test system: L1210; assay: Antitumor activity against L1210 lymphoid leukemia in CD2F1 mice at 300 mg/injection and mean weight change (days 5 minus 1) of treated mice minus mean weight change of control mice before first treatment was reported; assay type: functional, Mus musculus; in short: as §3
[35] = test system: L1210; assay: Antitumor activity against L1210 lymphoid leukemia in CD2F1 mice at […] and measured as mean survival time of treated mice in days/mean survival time of control mice x 100 before second treatment was reported; assay type: functional, Mus musculus

Nc1nc(=O)n([C@H]2C[C@H](O)[C@@H](CO)O2)cc1F
ILS [1]: >161%

Nc1ccnc(O)c1F
T/C [2]: <125%

Nc1cc(O)nc(F)c1
T/C [2]: <125%

Nc1cc(O)ncc1F
T/C [2]: <125%

Nc1c(F)c(O)nc(F)c1F
pIC50 [3]: 4.33
T/C [2]: <125%

NNc1nc(F)c(F)c(N)c1F
pIC50 [3]: 4.33
T/C [2]: <125%

Nc1c(F)cnc(F)c1F
pIC50 [3]: 4.33
T/C [2]: <125%

Nc1ccn([C@@H]2O[C@H](CO)[C@@H](O)[C@H]2O)c(=O)c1
pIC50 [4]: 4.75

CC(=O)Nc1ccn([C@@H]2O[C@H](COC(C)=O)[C@@H](OC(C)=O)[C@H]2OC(C)=O)c(=O)c1F
pIC50 [4]: 4.90

Nc1ccn([C@H]2C[C@H](O)[C@@H](CO)O2)c(=O)c1F
T/C [5]: <125%

Nc1c(F)cn([C@H]2C[C@H](O)[C@@H](CO)O2)c(=O)c1F
T/C [5]: <125%

C[C@@]1(n2cc(F)c(N)c(F)c2=O)C[C@H](O)[C@@H](CO)O1
T/C [5]: <125%

Nc1c(F)cnc(O)c1F
pIC50 [3]: 4.33
T/C [2]: <125%

Nc1c(F)cn(C2O[C@H](CO)[C@@H](O)[C@H]2O)c(=O)c1F (some centres not stated)
T/C [5]: <125%

Nc1ccn(C2O[C@H](CO)[C@@H](O)[C@H]2O)c(=O)c1F (some centres not stated)
T/C [6]: 182%
T/C [7]: 216%
Net log kill [8]: 3.91
Net log kill [9]: 3.01
T/C [10]: 157%
Net log kill [11]: 0.78
Net log kill [12]: 2.93
Net log kill [13]: -0.97
BWD [14]: -1
T/C [15]: 230%
BWD [16]: -1
BWD [17]: -3
T/C [18]: 169%
Net log kill [19]: 1.3
T/C [20]: 185%
Net log kill [21]: 5.54
T/C [22]: 208%
BWD [23]: -4.8
BWD [24]: -1.7
Net log kill [25]: 5.37
T/C [26]: 193%
Net log kill [27]: 2.2
BWD [28]: -3.4
BWD [29]: -1.3
pIC50 [30]: 4.97
BWD [31]: -0.5
T/C [32]: 208%
BWD [33]: -1.1
BWD [34]: -4.7
T/C [35]: 136%

Nc1ncn([C@@H]2O[C@H](CO)[C@@H](O)[C@H]2O)c(=O)n1 [AZACITIDINE]
pIC50 [4]: 6.39

Nc1ccn([C@@H]2O[C@H](CO)[C@@H](O)[C@@H]2O)c(=O)n1 [CYTARABINE]
ILS [1]: >161%

Nc1ncn([C@H]2C[C@H](O)[C@@H](CO)O2)c(=O)n1 [DECITABINE]
pIC50 [4]: 6.41

Nc1ccn([C@H]2C[C@H](O)[C@@H](CO)O2)c(=O)n1 [DOXECITINE]
ILS [1]: >161%

— ChEMBL document CHEMBL1123674, “Synthesis and antitumor activity of fluorine-substituted 4-amino-2(1H)-pyridinones and their nucleosides. 3-Deazacytosines” (J Med Chem, 1987)
